Tests used:
Mus musculus [1] = experiment: Anticonvulsant activity after intraperitoneal injection into mice by using MES screen test after 0.5 hr; format: functional
Mus musculus [2] = experiment: Anticonvulsant activity after intraperitoneal injection into mice measured in a maximal electroshock scree (MES) screen; format: functional
Mus musculus [3] = experiment: Compound was tested for toxicity after intraperitoneal injection into mice by using toxicity screen test after 4 hr; format: organism-based; details: in vivo, ip
How it was run: (§1)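 Mice injected intraperitoneally at 30, 100 and 300 mg/kg and examined 0.5 and 4 h afterwards. Each entry is the minimum dose giving activity (MES protection, scPTZ protection, or rotorod failure for neurotoxicity) in half or more of the mice. Activity is called absent if nothing occurs at 300 mg/kg.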

Mus musculus [4] = experiment: Compound was tested for anticonvulsant activity after intraperitoneal injection into mice by using MES screen test after 1 hr; format: functional; details: ip
How it was run: (§2)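 Quantitative intraperitoneal mouse testing in the MES, scPTZ or rotorod neurotoxicity screens at the peak time given for each compound (0.25–2 h). ED50 or TD50 reported in mg/kg with 95% CI and slope (SE).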

[5] = Compound was tested for toxicity after intraperitoneal injection into mice by using neurotoxicity screen test after 2 hr; format: organism-based; details: mouse, in vivo, ip; how it was run: as §2
Rattus norvegicus [6] = experiment: Compound was tested for anticonvulsant activity after Oral Administration into Rats by using MES screen test after 4h,dose 50 mg/kg; number of rats out of four which were protected; format: functional
How it was run: (§3)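 Rats received the compound orally. […] Rats were tested in the MES screen at 0.25, 0.5, 1, 2 and 4 h. Each value is the number of rats protected out of 4. The test followed NINDS procedures.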

Rattus norvegicus [7] = experiment: Compound was tested for anticonvulsant activity after Oral Administration into Rats by using MES screen test after 2h,dose 50 mg/kg; number of rats out of four which were protected; format: functional; how it was run: as §3
Rattus norvegicus [8] = experiment: Compound was tested for anticonvulsant activity after Oral Administration into Rats by using MES screen test after 0.25h,dose 50 mg/kg; No activity was demonstarted; format: functional, organism-based; design: dose 50 mg/kg; how it was run: as §3
Rattus norvegicus [9] = experiment: Compound was tested for anticonvulsant activity after Oral Administration into Rats by using MES screen test after 0.5h,dose 50 mg/kg; number of rats out of four which were protected.; format: functional; how it was run: as §3
Rattus norvegicus [10] = experiment: Compound was tested for anticonvulsant activity after Oral Administration into Rats by using MES screen test after 1h,dose 50 mg/kg; number of rats out of four which were protected; format: functional; how it was run: as §3
Rattus norvegicus [11] = experiment: Compound was tested for anticonvulsant activity after Oral Administration into rat by using MES screen test after 4 hr; format: functional
How it was run: (§4)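 Rats dosed orally, typically at 50 mg/kg first, then mostly 12.5 mg/kg (some compounds at 30 mg/kg), and tested by maximal electroshock. Four rats per compound, scored at 0.25, 0.5, 1, 2 and 4 h as the number of rats protected out of 4.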

[12] = Compound was tested for toxicity after oral administration in rat by using neurotoxicity screen test after 0.25-24 hr; format: organism-based; details: in vivo
How it was run: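 Rat neurotoxicity after oral dosing, observed at 0.25, 0.5, 1, 2, 4, 6, 8 and 24 h (8 h omitted for one compound).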

Mus musculus [13] = experiment: Compound was tested for anticonvulsant activity after intraperitoneal injection into mice by using scPTZ screen test after 1 hr; format: functional; details: ip; how it was run: as §2
Mus musculus [14] = experiment: Anticonvulsant activity after intraperitoneal injection into mice by using scPTZ screen after 0.5 hr; format: functional
Mus musculus [15] = experiment: Anticonvulsant activity after intraperitoneal injection into mice by using scPTZ screen test after 4 hr; format: functional
Mus musculus [16] = experiment: Toxicity after intraperitoneal injection into mice by using toxicity screen test after 0.5 hr; format: organism-based; details: in vivo, ip; how it was run: as §1
Rattus norvegicus [17] = experiment: Compound was tested for anticonvulsant activity after Oral Administration into Rats by using MES screen test after 0.25h,dose 12.5 mg/kg; No activity was demonstarted; format: functional, organism-based; design: dose 12.5 mg/kg; how it was run: as §3
Rattus norvegicus [18] = experiment: Compound was tested for anticonvulsant activity after Oral Administration into Rats by using MES screen test after 4h,dose 12.5 mg/kg; number of rats out of four which were protected; format: functional; how it was run: as §3
Rattus norvegicus [19] = experiment: Anticonvulsant activity after oral administration into rats; format: functional; design: concentration or dose not given beside the values
Rattus norvegicus [20] = experiment: Compound was tested for anticonvulsant activity after Oral Administration into Rats by using MES screen test after 1h,dose 12.5 mg/kg; number of rats out of four which were protected; format: functional; how it was run: as §3
Rattus norvegicus [21] = experiment: Compound was tested for anticonvulsant activity after Oral Administration into rat by using MES screen test after 2 hr; format: functional; how it was run: as §4
[22] = Protection index = TD50/ED50 (MES); format: ADME, organism-based; details: rat, in vivo; read-out: PI
Rattus norvegicus [23] = experiment: Compound was tested for anticonvulsant activity after Oral Administration into Rats by using MES screen test after 2h,dose 12.5 mg/kg; number of rats out of four which were protected; format: functional; how it was run: as §3
Rattus norvegicus [24] = experiment: Compound was tested for anticonvulsant activity after Oral Administration into Rats by using MES screen test after 4h,dose 12.5 mg/kg; No activity was demonstarted; format: functional, organism-based; design: dose 12.5 mg/kg; how it was run: as §3
Rattus norvegicus [25] = experiment: Compound was tested for anticonvulsant activity after Oral Administration into Rats by using MES screen test after 0.5h,dose 12.5 mg/kg; No activity was demonstarted; format: functional, organism-based; design: dose 12.5 mg/kg; how it was run: as §3
Rattus norvegicus [26] = experiment: Compound was tested for anticonvulsant activity after Oral Administration into Rats by using MES screen test after 1h,dose 12.5 mg/kg; No activity was demonstarted; format: functional, organism-based; design: dose 12.5 mg/kg; how it was run: as §3
[27] = Partition coefficient (logP); format: physicochemical; details: octanol/water
How it was run: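 Partition between 1-octanol and buffer at pH 7.4, with solutions prepared in 1-octanol before buffer is added. Quantified by UV, using λmax and ε values measured in 1-octanol.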

Rattus norvegicus [28] = experiment: Compound was tested for anticonvulsant activity after Oral Administration into Rats by using MES screen test after 0.25h,dose 50 mg/kg; number of rats out of four which were protected; format: functional; how it was run: as §3
[29] = Protection index = TD50/ED50 (MES); details: mouse, in vivo; read-out: PI
Mus musculus [30] = experiment: Compound was tested for anticonvulsant activity after intraperitoneal injection into mice by using MES screen test after 2 hr; format: functional; details: ip; how it was run: as §2
Mus musculus [31] = experiment: Compound was tested for anticonvulsant activity after intraperitoneal injection into mice by using scPTZ screen test after 2 hr; format: functional; details: ip; how it was run: as §2
Rattus norvegicus [32] = experiment: Compound was tested for anticonvulsant activity after Oral Administration into Rats by using MES screen test after 0.25h,dose 12.5 mg/kg; number of rats out of four which were protected; format: functional; how it was run: as §3
[33] = Compound was tested for toxicity after intraperitoneal injection into mice by using neurotoxicity screen test after 4 hr; format: organism-based; details: mouse, in vivo, ip; how it was run: as §1
[34] = Protection index = TD50/ED50; format: ADME; details: read-out: PI
Mus musculus [35] = experiment: Compound was tested for anticonvulsant activity after intraperitoneal injection into mice by using MES screen test after 0.5 hr; format: functional; details: ip; how it was run: as §1
Mus musculus [36] = experiment: Compound was tested for anticonvulsant activity after intraperitoneal injection into mice by using scPTZ screen test after 0.5 hr; format: functional; details: ip; how it was run: as §1
[37] = Compound was tested for toxicity after intraperitoneal injection into mice by using neurotoxicity screen test after 1 hr; format: organism-based; details: mouse, in vivo, ip; how it was run: as §2

| Structure (SMILES) | Dose (Mus musculus [1]) [mg/kg] | Dose (Mus musculus [2]) [mg/kg] | Dose (Mus musculus [3]) [mg/kg] | ED50 (Mus musculus [4]) [mg/kg] | TD50 at 2 h [5] [mg/kg] | Activity (Rattus norvegicus [6]) | Activity (Rattus norvegicus [7]) | Activity (Rattus norvegicus [9]) | Activity (Rattus norvegicus [10]) | TD50 [12] [mg/kg] | ED50 (Mus musculus [13]) [mg/kg] | Dose (Mus musculus [14]) [mg/kg] | Dose (Mus musculus [16]) [mg/kg] | Activity (Rattus norvegicus [17]) | Activity (Rattus norvegicus [18]) | Activity (Rattus norvegicus [19]) | Activity (Rattus norvegicus [20]) | Activity (Rattus norvegicus [23]) | also measured |
| --- | --- | --- | --- | --- | --- | --- | --- | --- | --- | --- | --- | --- | --- | --- | --- | --- | --- | --- | --- |
| NC(=O)N/N=C/c1ccc(Sc2ccccc2)cc1 | 30 | 30 | 300 | 15.6 | 181 | 4 | 4 | 4 | 4 | > 496 | > 46 |  |  |  |  |  |  |  | Activity (Rattus norvegicus [8]): No activity; ED50 (Rattus norvegicus [11]): 4.29 mg/kg |
| Cc1ccccc1Oc1ccc(/C=N/NC(N)=O)cc1 | 30 | 100 | 300 |  |  |  |  |  |  | > 500 |  | 100 | 300 | No activity | 4 | 4 | 3 | 4 | Dose (Mus musculus [15]): 100 mg/kg; ED50 (Rattus norvegicus [21]): 5.65 mg/kg; selectivity ratio [22]: > 88 |
| N=C(N)N/N=C/c1ccc(Sc2ccc(F)cc2)cc1 | 300 |  | 100 |  |  |  |  |  |  |  |  | 30 | 100 | No activity |  |  |  | 1 | Dose (Mus musculus [15]): 30 mg/kg; Activity (Rattus norvegicus [24]): No activity; Activity (Rattus norvegicus [25]): No activity; Activity (Rattus norvegicus [26]): No activity |
| COc1ccc(Oc2ccc(/C=N/NC(N)=O)cc2)cc1 | 100 | 100 | 300 |  |  | 4 | 4 | 4 | 4 |  |  |  |  |  |  |  |  |  | logP [27]: 1.29; Activity (Rattus norvegicus [8]): No activity |
| NC(=O)N/N=C/c1ccc(Sc2ccc(Cl)cc2)cc1 | 100 | 30 | 100 | 16.2 | 53.2 | 4 | 4 | 4 | 4 |  | > 120 | 300 |  |  |  |  |  |  | Activity (Rattus norvegicus [28]): 1; selectivity ratio [29]: 3.28 |
| C/C(=N/NC(N)=O)c1ccc(Oc2ccc(Br)cc2)cc1 | 30 | 30 | 100 |  | 104 |  |  |  |  | > 500 |  | 300 | 300 |  | 4 | 3 | 4 | 4 | ED50 (Mus musculus [30]): 12.5 mg/kg; ED50 (Mus musculus [31]): > 110 mg/kg; Activity (Rattus norvegicus [32]): 1; ED50 (Rattus norvegicus [11]): 1.52 mg/kg |
| CCCc1ccc(Oc2ccc(/C=N/NC(N)=O)cc2)cc1 | 100 | 100 | 300 | 11 |  |  |  |  |  | > 500 | 79.6 | 300 |  | No activity | 2 | 1 | 2 | 4 | TD50 at 4 h [33]: 243 mg/kg; ED50 (Rattus norvegicus [21]): 2.63 mg/kg; selectivity ratio [34]: 3.05 |
| NC(=O)N/N=C\c1ccc(OS(=O)(=O)c2ccccc2)cc1 | 30 | 30 | 300 |  |  |  |  |  |  |  |  | 30 | 300 |  | 3 | 2 | 2 | 4 | ED50 (Mus musculus [35]): 25.3 mg/kg; ED50 (Mus musculus [36]): > 100 mg/kg; TD50 at 1 h [37]: 113 mg/kg; Activity (Rattus norvegicus [32]): 1; selectivity ratio [29]: 4.47 |
